From the M2OR odorant receptor database

Legend:
Conditions in all cases: stereoisomer not certain
OR8B12 (Homo sapiens) = OR8B12 (Homo sapiens) (UniProt Q8NGG6)
Summary of the method: (§1)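 Values were gathered from published papers (main text and supplementary material), with extra details requested from the original authors when needed, and checked for typos and inconsistencies. Each receptor–molecule pair is called responsive (active) if the original authors judged the measured signal statistically different from baseline, and non-responsive (inactive) otherwise. Assay methods varied by source, often transient mammalian cell-line luciferase assays. Recorded details include cell line, G-protein, co-transfected protein and tags.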

OR8B2 (Homo sapiens) = OR8B2 (Homo sapiens) (UniProt Q96RD0)
Sequence of OR8B2 (Homo sapiens) (Q96RD0 whole entry): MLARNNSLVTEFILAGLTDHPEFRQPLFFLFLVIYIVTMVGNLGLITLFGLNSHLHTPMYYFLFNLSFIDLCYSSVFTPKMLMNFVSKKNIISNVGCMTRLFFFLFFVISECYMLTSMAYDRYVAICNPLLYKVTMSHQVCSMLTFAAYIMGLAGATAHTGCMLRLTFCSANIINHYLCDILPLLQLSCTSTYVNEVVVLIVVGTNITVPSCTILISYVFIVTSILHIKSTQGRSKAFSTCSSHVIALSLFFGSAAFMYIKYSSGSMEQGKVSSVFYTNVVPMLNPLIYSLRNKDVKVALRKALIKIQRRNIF
Summary of the method: as §1

OR8B3 (Homo sapiens) = OR8B3 (Homo sapiens) (UniProt Q8NGG8)
Sequence of OR8B3 (Homo sapiens) (Q8NGG8 whole entry): as the sequence (Q96RD0 whole entry) above, with R24Q, I34V, T47I, N94Y, R100Q, T205I, T208M counted along it
Summary of the method: as §1

OR8B4 (Homo sapiens) = OR8B4 (Homo sapiens) (UniProt Q96RC9)
Sequence of OR8B4 (Homo sapiens) (Q96RC9 whole entry): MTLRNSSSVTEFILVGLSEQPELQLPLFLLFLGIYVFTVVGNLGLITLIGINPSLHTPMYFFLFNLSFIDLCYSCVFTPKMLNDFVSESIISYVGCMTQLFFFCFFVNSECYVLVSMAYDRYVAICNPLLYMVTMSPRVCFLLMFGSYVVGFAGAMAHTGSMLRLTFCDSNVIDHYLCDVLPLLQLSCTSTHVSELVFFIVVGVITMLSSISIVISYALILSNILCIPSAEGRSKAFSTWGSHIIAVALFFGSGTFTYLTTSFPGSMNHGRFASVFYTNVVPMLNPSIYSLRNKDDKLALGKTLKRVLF
Summary of the method: as §1

OR8B2 L164F = system: OR8B2 L164F
Sequence of OR8B2 L164F (as listed by the source, stated change not applied): as the sequence (Q96RD0 whole entry) above, with L164F counted along it
Summary of the method: as §1

OR8B2 S273F = system: OR8B2 S273F
Sequence of OR8B2 S273F (as listed by the source, stated change not applied): as the sequence (Q96RD0 whole entry) above, with S273F counted along it
Summary of the method: as §1

OR8B3 H20R Q24R M114I = system: OR8B3 H20R Q24R M114I
Summary of the method: as §1

OR8B3 H20R Q24R Y113H = system: OR8B3 H20R Q24R Y113H
Summary of the method: as §1

OR8B3 H20R Q24R = system: OR8B3 H20R Q24R
Summary of the method: as §1

OR8B4 = system: OR8B4
Sequence of OR8B4 (as listed by the source): as the sequence (Q96RC9 whole entry) above, with E22G counted along it
Summary of the method: as §1

Measured: odorant receptor agonist call

Sequence of OR8B12 (Homo sapiens) (Q8NGG6 whole entry): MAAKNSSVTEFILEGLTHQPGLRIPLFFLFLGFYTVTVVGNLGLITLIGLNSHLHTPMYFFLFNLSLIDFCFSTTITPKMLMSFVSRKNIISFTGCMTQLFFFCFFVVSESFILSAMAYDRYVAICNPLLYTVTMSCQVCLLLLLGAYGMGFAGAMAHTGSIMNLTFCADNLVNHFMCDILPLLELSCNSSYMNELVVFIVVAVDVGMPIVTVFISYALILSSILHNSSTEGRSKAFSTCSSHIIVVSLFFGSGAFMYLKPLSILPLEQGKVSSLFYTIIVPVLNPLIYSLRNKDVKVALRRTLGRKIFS

Cc1c([N+](=O)[O-])c(C)c([N+](=O)[O-])c(C(C)(C)C)c1[N+](=O)[O-]
inactive: OR8B12 (Homo sapiens) | OR8B2 (Homo sapiens) | OR8B3 (Homo sapiens) | OR8B4 (Homo sapiens)

C=CCOC(=O)Cc1ccccc1
inactive: all assays above
